We go through 19 molecules from ChEMBL document CHEMBL1123569 (J Med Chem, 1987).

*1 amine or outer side, *2 acyl side, *3 side chain or, on linkers, in order; H or OH if unused. Where a SMILES comes first, the peptide text is derived from it. [ ]: non-standard residue; d: D form. The star is where a group is joined. ξ: configuration not given here. Met(O2) = CS(=O)(=O)CC[C@H](N)C(=O)O; Sta = CC(C)C[C@H](N)[C@@H](O)CC(=O)O; X1 = O=C(C(N[*:1])c1cccs1)[*:2]; ξGly(cPent) = NC(C(=O)O)C1CCCC1; Cha = N[C@@H](CC1CCCCC1)C(=O)O; Isovaleryl = CC(C)CC(=O)*; ξChg = NC(C(=O)O)C1CCCCC1; ξPhg = NC(C(=O)O)c1ccccc1; Nle = CCCC[C@H](N)C(=O)O; Boc = CC(C)(C)OC(=O)*; Bn = c1ccc(C*)cc1; X2 = c1cncc(C*)c1

This assay has as its target T1, Renin (Homo sapiens, UniProt P00797).
T1 sequence (P00797 whole entry): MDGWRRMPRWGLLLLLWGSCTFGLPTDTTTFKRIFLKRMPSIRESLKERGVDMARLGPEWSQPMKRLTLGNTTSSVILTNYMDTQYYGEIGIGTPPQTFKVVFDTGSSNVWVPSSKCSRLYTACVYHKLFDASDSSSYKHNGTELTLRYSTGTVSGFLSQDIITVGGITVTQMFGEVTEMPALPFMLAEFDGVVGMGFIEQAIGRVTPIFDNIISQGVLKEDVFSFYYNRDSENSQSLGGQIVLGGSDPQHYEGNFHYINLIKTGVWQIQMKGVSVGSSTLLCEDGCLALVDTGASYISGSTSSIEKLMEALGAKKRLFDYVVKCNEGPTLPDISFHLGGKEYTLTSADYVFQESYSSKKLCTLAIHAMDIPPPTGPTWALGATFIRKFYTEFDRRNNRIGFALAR
The assay can be described thus: Inhibition of human plasma renin. The class given is cell-free. The method, boiled down: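 Enriched human plasma renin preparation, substrate its own endogenous angiotensinogen (about 2×10^-6 M). Inhibitor added over a range of increasing concentrations. Angiotensin I released was quantified by RIA. With substrate held constant across the series, IC50 is treated as linearly proportional to Ki.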
For orientation: IC50 means the concentration that inhibits the measured activity by half. Read a high IC50 as a need for much substance. As to `COC(=O)C[C@H](O)[C@H](CC(C)C)NC(=O)[C@H](C)NC(=O)C[C@H](O)[C@H](CC(C)C)NC(=O)[C@H](Cc1ccccc1)NC(=O)[C@H](Cc1ccccc1)NC(C)=O` (Ac-FF[Sta]A[Sta]-OMe), the half-inhibitory concentration (IC50) is 1410 nM.
For `COC(=O)C[C@H](O)[C@H](CC(C)C)NC(=O)[C@H](C)NC(=O)C[C@H](O)[C@H](CC(C)C)NC(=O)[C@H](CCSC)NC(=O)[C@H](Cc1ccccc1)NC(=O)OC(C)(C)C` (Boc-FM[Sta]A[Sta]-OMe) the value was 316 nM; for `COC(=O)C[C@H](O)[C@H](CC(C)C)NC(=O)[C@H](C)NC(=O)C[C@H](O)[C@H](CC(C)C)NC(=O)[C@H](CC(N)=O)NC(=O)[C@H](Cc1ccccc1)NC(=O)OC(C)(C)C` (Boc-FN[Sta]A[Sta]-OMe), 1200 nM.
As for `COC(=O)C[C@H](O)[C@H](CC(C)C)NC(=O)[C@H](C)NC(=O)C[C@H](O)[C@H](CC(C)C)NC(=O)[C@H](CCC(N)=O)NC(=O)[C@H](Cc1ccccc1)NC(=O)OC(C)(C)C` (Boc-FQ[Sta]A[Sta]-OMe), the IC50 is 316 nM.
As for `COC(=O)C[C@H](O)[C@H](CC(C)C)NC(=O)[C@H](C)NC(=O)C[C@H](O)[C@H](CC(C)C)NC(=O)[C@H](COCc1ccccc1)NC(=O)[C@H](Cc1ccccc1)NC(=O)OC(C)(C)C` (Boc-FS(Bn)[Sta]A[Sta]-OMe), half-maximal inhibition (IC50) required 174 nM.
The result for `CCOC[C@H](NC(=O)[C@H](Cc1ccccc1)NC(=O)OC(C)(C)C)C(=O)N[C@@H](CC(C)C)[C@@H](O)CC(=O)N[C@@H](C)C(=O)N[C@@H](CC(C)C)[C@@H](O)CC(=O)OC` (Boc-FS(Et)[Sta]A[Sta]-OMe) reads 112 nM; that for `COC(=O)C[C@H](O)[C@H](CC(C)C)NC(=O)[C@H](C)NC(=O)C[C@H](O)[C@H](CC(C)C)NC(=O)[C@H](COCc1cccnc1)NC(=O)[C@H](Cc1ccccc1)NC(=O)OC(C)(C)C` (Boc-FS(X2)[Sta]A[Sta]-OMe), 316 nM.
For `COC(=O)C[C@H](O)[C@H](CC(C)C)NC(=O)[C@H](C)NC(=O)C[C@H](O)[C@H](CC(C)C)NC(=O)[C@H](CO)NC(=O)[C@H](Cc1ccccc1)NC(=O)OC(C)(C)C` (Boc-FS[Sta]A[Sta]-OMe) the value was 437 nM; for `COC(=O)C[C@H](O)[C@H](CC(C)C)NC(=O)[C@H](C)NC(=O)C[C@H](O)[C@H](CC(C)C)NC(=O)[C@H](Cc1c[nH]c2ccccc12)NC(=O)[C@H](Cc1ccccc1)NC(=O)OC(C)(C)C` (Boc-FW[Sta]A[Sta]-OMe), 120 nM; for `COC(=O)C[C@H](O)[C@H](CC(C)C)NC(=O)[C@H](C)NC(=O)C[C@H](O)[C@H](CC(C)C)NC(=O)[C@H](Cc1ccc(OCc2ccccc2)cc1)NC(=O)[C@H](Cc1ccccc1)NC(=O)OC(C)(C)C` (Boc-FY(Bn)[Sta]A[Sta]-OMe), 1410 nM.
On to `COC(=O)C[C@H](O)[C@H](CC(C)C)NC(=O)[C@H](C)NC(=O)C[C@H](O)[C@H](CC(C)C)NC(=O)[C@H](CC1CCCCC1)NC(=O)[C@H](Cc1ccccc1)NC(=O)OC(C)(C)C` (Boc-F[Cha][Sta]A[Sta]-OMe), for which the IC50 is 490 nM.
`COC(=O)C[C@H](O)[C@H](CC(C)C)NC(=O)[C@H](C)NC(=O)C[C@H](O)[C@H](CC(C)C)NC(=O)[C@H](CCS(C)(=O)=O)NC(=O)[C@H](Cc1ccccc1)NC(=O)OC(C)(C)C` (Boc-F[Met(O2)][Sta]A[Sta]-OMe) had an IC50 of 10000 nM.
For `CCCC[C@H](NC(=O)[C@H](Cc1ccccc1)NC(=O)OC(C)(C)C)C(=O)N[C@@H](CC(C)C)[C@@H](O)CC(=O)N[C@@H](C)C(=O)N[C@@H](CC(C)C)[C@@H](O)CC(=O)O` (Boc-F[Nle][Sta]A[Sta]-OH) the value was 30.2 nM; for `CCCC[C@H](NC(=O)[C@H](Cc1ccccc1)NC(=O)OC(C)(C)C)C(=O)N[C@@H](CC(C)C)[C@@H](O)CC(=O)N[C@@H](C)C(=O)N[C@@H](CC(C)C)[C@@H](O)CC(=O)OC` (Boc-F[Nle][Sta]A[Sta]-OMe), 120 nM.
`COC(=O)C[C@H](O)[C@H](CC(C)C)NC(=O)[C@H](C)NC(=O)C[C@H](O)[C@H](CC(C)C)NC(=O)C(NC(=O)[C@H](Cc1ccccc1)NC(=O)OC(C)(C)C)c1cccs1` (some centres undefined) (Boc-F[X1][Sta]A[Sta]-OMe) had an IC50 of 251 nM.
For the molecule `COC(=O)C[C@H](O)[C@H](CC(C)C)NC(=O)[C@H](C)NC(=O)C[C@H](O)[C@H](CC(C)C)NC(=O)C(NC(=O)[C@H](Cc1ccccc1)NC(=O)OC(C)(C)C)C1CCCCC1` (some centres undefined) (Boc-F[ξChg][Sta]A[Sta]-OMe), the IC50 was 151 nM.
Regarding `COC(=O)C[C@H](O)[C@H](CC(C)C)NC(=O)[C@H](C)NC(=O)C[C@H](O)[C@H](CC(C)C)NC(=O)C(NC(=O)[C@H](Cc1ccccc1)NC(=O)OC(C)(C)C)C1CCCC1` (some centres undefined) (Boc-F[ξGly(cPent)][Sta]A[Sta]-OMe), the IC50 was 37.2 nM.
`COC(=O)C[C@H](O)[C@H](CC(C)C)NC(=O)[C@H](C)NC(=O)C[C@H](O)[C@H](CC(C)C)NC(=O)C(NC(=O)[C@H](Cc1ccccc1)NC(=O)OC(C)(C)C)c1ccccc1` (some centres undefined) (Boc-F[ξPhg][Sta]A[Sta]-OMe) gave a 50% inhibitory concentration (IC50) of 93.3 nM.
The molecule `COC(=O)C[C@H](O)[C@H](CC(C)C)NC(=O)[C@H](C)NC(=O)C[C@H](O)[C@H](CC(C)C)NC(=O)[C@H](Cc1ccccc1)NC(=O)[C@H](Cc1ccccc1)NC(=O)CC(C)C` (Isovaleryl-FF[Sta]A[Sta]-OMe) had an IC50 of 316 nM.
